In ChEMBL document CHEMBL1138888, “Activity of and initial mechanistic studies on a novel antileishmanial agent identified through in silico pharmacophore development and database searching” (J Med Chem, 2006):
pIC50: −log10 of the molar value. Active and inactive are the calls of the source. No cut-off for these calls is given here.

Legend:
Leishmania donovani [1] = assay: Antileishmanial activity against Leishmania donovani axenic amastigotes; format: functional, organism-based
Summary of the method: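 L. donovani axenic amastigotes (MHOM/SD/62/1S-CL2D), adapted from promastigotes and kept at 37 °C in amastigote medium. 6 × 10^4 cells per well, 2-fold compound dilution series, 3 days at 37 °C in 5% CO2. Growth read by tetrazolium (CellTiter) absorbance at 490 nm. IC50 taken from a four-parameter dose-response fit; three or more separate experiments, error given as SD.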

Leishmania donovani [2] = assay: Reduction in Leishmania donovani load in infected BALB/c mouse at 50 mg/kg/day, ip; format: functional; details: route intraperitoneal
Summary of the method: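 BALB/c mice, 12 weeks old, infected i.v. (tail vein) with 1 × 10^7 hamster-spleen-derived L. donovani amastigotes. After 7 days, dosed i.p. daily for 5 days in 0.5% methylcellulose/0.1% Tween-80/10% DMSO in water; vehicle controls run. Killed 4 days after treatment. Liver burden scored as LDUs from Giemsa-stained smears; mean ± SD of five mice.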

Leishmania mexicana [3] = assay: Reduction in Leishmania mexicana infection in mouse J774 macrophage at 2 uM; format: functional; parameters: scale not given: the % may be the effect or the level left
Summary of the method: (§1)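 J774 macrophages (1 × 10^5 per well) allowed to adhere overnight, then infected with 1 × 10^6 L. mexicana promastigotes (MNYC/BCZ/62/M379) overnight at 33 °C. After washing, treated with compound or 1% DMSO vehicle for 3 days at 33 °C, methanol-fixed and Giemsa-stained. Percent reduction of infection is relative to controls; average ± range of two experiments.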

Vero = assay: Antiproliferative activity against Vero cell; format: functional, cell-based; details: Chlorocebus sabaeus
Summary of the method: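 Vero cells grown in alpha-MEM with Glutamax-I, 10% heat-inactivated FBS, penicillin/streptomycin. 1 × 10^3 cells per well seeded with compounds over a 2-fold dilution series, run like the amastigote assay: 3 days at 37 °C, humidified, 5% CO2. Growth read by tetrazolium (CellTiter) absorbance at 490 nm. IC50 from four-parameter dose-response fit; three or more separate experiments.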

Leishmania mexicana [4] = assay: Reduction in Leishmania mexicana infection in mouse J774 macrophage at 8 uM; format: functional; parameters: scale not given: the % may be the effect or the level left; summary of the method: as §1
Leishmania sp. = assay: Inhibition of Leishmania tarentolae tubulin assembly; format: functional
Summary of the method: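 Purified L. tarentolae tubulin at 1.5 mg/mL in […] pH 6.9 with 1 mM MgCl2, 1 mM EGTA, 10% DMSO and 1 mM GTP, incubated at 30 °C with or without compound (2 or 20 µM tested). Assembly followed as turbidity at 351 nm.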

Leishmania donovani [5] = assay: Cell cycle arrest in Leishmania donovani promastigotes by accumulation at G2/S phase at 2 uM; format: functional, organism-based; details: in the assay text read “G2/M phase” for “G2/S phase”
Summary of the method: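 L. donovani promastigotes at 5 × 10^6 cells/mL in RPMI-based promastigote medium with 10% HI-FBS, treated or given vehicle (1% DMSO) for 2 days at 25 °C. Cells then methanol-fixed and stained with propidium iodide (10 µg/mL) with Triton X-100 and RNase A. DNA content per cell measured by flow cytometry; histograms representative of three experiments.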

Leishmania mexicana [6] = assay: Reduction in Leishmania mexicana infection in mouse J774 macrophage at 4 uM; format: functional; parameters: scale not given: the % may be the effect or the level left; summary of the method: as §1
Leishmania mexicana [7] = assay: Reduction in Leishmania mexicana infection in mouse J774 macrophage at 25 nM; format: functional; parameters: scale not given: the % may be the effect or the level left; summary of the method: as §1
Leishmania mexicana [8] = assay: Reduction in Leishmania mexicana infection in mouse J774 macrophage at 125 nM; format: functional; parameters: scale not given: the % may be the effect or the level left; summary of the method: as §1
Leishmania mexicana [9] = assay: Reduction in Leishmania mexicana infection in mouse J774 macrophage at 50 nM; format: functional; parameters: scale not given: the % may be the effect or the level left; summary of the method: as §1

O=C(O)c1ccccc1C(=O)NCCNc1ccc(C(F)(F)F)cn1
pIC50 (Leishmania donovani [1]): < 4.00

Cc1cc(Sc2c([N+](=O)[O-])cc(C(F)(F)F)cc2[N+](=O)[O-])c(Cl)cc1Cl
Activity (Leishmania donovani [2]): 1583
Activity (Leishmania mexicana [3]): 13%
pIC50 (Vero): 5.28
Activity (Leishmania mexicana [4]): 68%
Activity (Leishmania sp.): inactive
Activity (Leishmania donovani [5]): inactive
pIC50 (Leishmania donovani [1]): 6.30
Activity (Leishmania mexicana [6]): 43%

O=C1NC(=O)c2c1ccc(Sc1c(Cl)cccc1Cl)c2[N+](=O)[O-]
pIC50 (Leishmania donovani [1]): 4.22

Cc1nc(-c2ccc(S(=O)(=O)Nc3ccc(Br)cc3Cl)s2)cs1
pIC50 (Leishmania donovani [1]): 4.18

Cc1cc(S(=O)(=O)c2c([N+](=O)[O-])cc(C(F)(F)F)cc2[N+](=O)[O-])c(Cl)cc1Cl
pIC50 (Vero): 4.62
pIC50 (Leishmania donovani [1]): 5.64

CSc1cccc(-n2c(S)nnc2CCc2ccc(O)cc2)c1
pIC50 (Leishmania donovani [1]): < 4.00

Cc1cc(C)c(-n2nnnc2SCc2ccc(C(F)(F)F)cc2)c(C)c1
pIC50 (Leishmania donovani [1]): 4.49

O=C(CSCc1cccc(C(F)(F)F)c1)c1ccc(OCc2ccc(F)cc2)cc1
pIC50 (Leishmania donovani [1]): < 4.00

COc1ccc([N+](=O)[O-])c(OC)c1C(=O)NCCCn1ccnc1
pIC50 (Leishmania donovani [1]): < 4.00

OC(CNCc1ccc(Cl)cc1Cl)Cn1c(-c2ccc(F)cc2)cc2ccccc21 (stereo not drawn)
pIC50 (Leishmania donovani [1]): 4.43

CCCN(CCC)c1c([N+](=O)[O-])cc(S(=O)(=O)Nc2cccc(F)c2)cc1[N+](=O)[O-]
pIC50 (Leishmania donovani [1]): 5.60

C[C@@H]1[C@H](O)[C@@H](C)/C=C/C=C/C=C/C=C/C=C/C=C/C=C/[C@H](O[C@@H]2O[C@H](C)[C@@H](O)[C@H](N)[C@@H]2O)C[C@@H]2O[C@](O)(C[C@@H](O)C[C@@H](O)[C@H](O)CC[C@@H](O)C[C@@H](O)CC(=O)O[C@H]1C)C[C@H](O)[C@H]2C(=O)O [AMPHOTERICIN B]
Activity (Leishmania mexicana [7]): 44%
Activity (Leishmania mexicana [8]): 96%
Activity (Leishmania mexicana [9]): 76%

COc1ccc(CCNc2ccc(C(F)(F)F)cc2[N+](=O)[O-])cc1OC
pIC50 (Leishmania donovani [1]): < 4.00

Cc1cc(Sc2nnc3oc(O)cc(C)c2-3)c(C)cc1Cl
pIC50 (Leishmania donovani [1]): 4.41

O=S(=O)(c1ccc(Cl)cc1)N1CCCN(Cc2ccc(Cl)cc2Cl)CC1
pIC50 (Leishmania donovani [1]): 4.14

CC(=O)c1ccc(OCc2ccc(Cl)c(Cl)c2)c([N+](=O)[O-])c1
pIC50 (Leishmania donovani [1]): < 4.00

COc1cc(C2SCCS2)cc(Br)c1Oc1cc(C)c(C(F)(F)F)cc1[N+](=O)[O-]
pIC50 (Leishmania donovani [1]): < 4.00

O=S(=O)(Nc1ccc(Oc2ccc(C(F)(F)F)cc2)cc1)c1cc(Cl)c(Cl)cc1Cl
pIC50 (Leishmania donovani [1]): 4.60

CCCCN(CCCC)c1c([N+](=O)[O-])cc(S(=O)(=O)Nc2cccc(F)c2)cc1[N+](=O)[O-]
pIC50 (Leishmania donovani [1]): 5.24

O=[N+]([O-])c1ccc(Oc2c(Cl)cccc2Cl)c(Cl)c1Oc1c(Cl)cccc1Cl
pIC50 (Leishmania donovani [1]): 4.10

Cc1cc(C(=O)O)c(Sc2nccn2-c2ccc(Cl)cc2Cl)nc1C#N
pIC50 (Leishmania donovani [1]): 4.68

COc1ccccc1NC(=O)CSCc1cnc(C)c(O)c1O
pIC50 (Leishmania donovani [1]): < 4.00

CCCCN(CCCC)c1c([N+](=O)[O-])cc(S(=O)(=O)Nc2ccc(F)cc2)cc1[N+](=O)[O-]
pIC50 (Leishmania donovani [1]): 5.25
